PubChem BioAssay AID624018 (Broad Institute, 2012)
Calls of active or inactive are those of the source.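 The calls were made as follows: active = fitted curve reaches a 35% signal drop at a concentration no higher than twice the top valid dose, in duplicate at both wavelengths; inactive = the rest, including activity in the opposite direction.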

Columns and labels:
[1] = bacterial growth inhibition with EDDHA chelator – absorbance 405 nm, dry powder, dose response (AID 624018); conditions: P. aeruginosa growth with EDDHA, absorbance 405 nm, 24-30 h
Outline: (§1)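 Assay system: Pseudomonas aeruginosa strain ATCC 15692, whole bacterial cells / Incubation: bacterial growth with compound for 24-30 h at 37 °C / Buffer or medium: succinate M9 medium, pH 7.0, with 2 µM EDDHA chelator / Signal: 405 nm absorbance for pyoverdine / Dosing: 3-fold compound dilution series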

[2] = tested on: P. aeruginosa growth with EDDHA, absorbance 405 nm, 24-30 h; experiment: as above
Outline: as §1

Structure (SMILES) | activity change, negative = inhibition ([1]; at 50 µM (top of the series)) | also measured
N#Cc1ccc(C(C#N)c2ccc(Cl)cc2Cl)nc1 (stereo unspecified) | 1.04% (inactive) | 
CC(C#N)(c1ccc(Cl)cc1)c1ccc(C(F)(F)F)cn1 (stereo unspecified) | -3.75% (inactive) | 
N#CC(c1cccc(C(F)(F)F)n1)c1ccc(Cl)cc1F (stereo unspecified) |  | AC35 [2]: 22.7 µM
N#CC(c1ccc(F)cc1)c1cccc(C(F)(F)F)n1 (stereo unspecified) |  | AC35 [2]: 37.6 µM
N#CC(c1cccc(C(F)(F)F)n1)c1ccccc1OC(F)(F)F (stereo unspecified) | -7.42% (inactive) | 
CCCCC(C#N)c1ccc(Cl)cc1F (stereo unspecified) | -1.21% (inactive) | 
N#Cc1cccc(C(C#N)c2ccc(Cl)cc2)n1 (stereo unspecified) | -11.9% (inactive) | 
N#CC(c1ccc(Cl)cc1)c1ncccc1Cl (stereo unspecified) |  | AC35 [2]: 12.6 µM
CCCCC(C#N)c1ccc(C(F)(F)F)cc1 (stereo unspecified) | -6.7% (inactive) | 
N#Cc1cccc(C(C#N)c2ccccc2OC(F)(F)F)n1 (stereo unspecified) | -10.3% (inactive) | 
Cc1ccc(C(C#N)c2ccc(Cl)cc2)nc1 (stereo unspecified) | -8.79% (inactive) | 
N#CC(c1ccc(Cl)cc1)c1ccc(C(F)(F)F)cn1 (stereo unspecified) | 4.01% (inactive) | 
Cc1ccc(C(C#N)c2ccccc2OC(F)(F)F)nc1C#N (stereo unspecified) |  | activity change, negative = inhibition ([1]; at 16 µM (top of the series)): -20.9% (inactive)
CCCCC(C#N)c1ccc(Cl)cc1 (stereo unspecified) | -4.2% (inactive) | 
N#CC(c1cccc(Cl)n1)c1ccc(Cl)cc1Cl (stereo unspecified) | -22.8% (inactive) | 
N#CC(c1ccc(Cl)cc1)c1cccc(C(F)(F)F)n1 (stereo unspecified) |  | AC35 [2]: 19.5 µM
N#CC(c1ccc(F)cc1)c1ccc(C(F)(F)F)c(Cl)n1 (stereo unspecified) | -5.95% (inactive) | 
N#CC(c1cccc(Cl)n1)c1ccccc1OC(F)(F)F (stereo unspecified) | -14.6% (inactive) | 

Structure (SMILES) | activity change, negative = inhibition ([1]; at 50 µM (top of the series)) | also measured
CCCC(C#N)c1ccc(Cl)cc1 (stereo unspecified) | -12.6% (inactive) | 
N#Cc1ccc(C(C#N)c2ccc(Cl)cc2)nc1 (stereo unspecified) | -10.4% (inactive) | 
Cc1cccc(C(C#N)c2ccc(Cl)cc2)n1 (stereo unspecified) | -2.34% (inactive) | 
Cc1ccc(C(C#N)c2ccc(F)cc2)nc1C#N (stereo unspecified) | -6.49% (inactive) | 
N#CC(c1ccc(C(F)(F)F)cc1)c1ccc(C(F)(F)F)c(Cl)n1 (stereo unspecified) | -6.74% (inactive) | 
N#Cc1cccc(C(C#N)c2ccc(Cl)cc2F)n1 (stereo unspecified) | -14.6% (inactive) | 
Cc1ccc(C(C#N)c2ccc(Cl)cc2)nc1C#N (stereo unspecified) | -4.08% (inactive) | 
CCCCC(C#N)c1ccc(F)cc1 (stereo unspecified) | -10.3% (inactive) | 
N#CC(c1ccc(C(F)(F)F)cc1)c1cccc(Cl)n1 (stereo unspecified) | -8.88% (inactive) | 
CCCCC(C#N)c1ccccc1OC(F)(F)F (stereo unspecified) | -4.38% (inactive) | 
N#CC(c1ccc(Cl)cc1)c1ccc(C(F)(F)F)c(Cl)n1 (stereo unspecified) | 11.9% (inactive) | 
N#CC(c1ccc(C(F)(F)F)c(Cl)n1)c1ccc(Cl)cc1Cl (stereo unspecified) | 4.93% (inactive) | 
N#CC(c1ccc(C(F)(F)F)c(Cl)n1)c1ccccc1OC(F)(F)F (stereo unspecified) | -8.72% (inactive) | 
N#CC(CC1CC1)c1ccc(Cl)cc1 (stereo unspecified) | -14.4% (inactive) | 
N#Cc1cccc(C(C#N)c2ccc(Cl)cc2Cl)n1 (stereo unspecified) | -3.73% (inactive) | 
N#CC(c1ccc(Cl)cc1Cl)c1ncccc1Cl (stereo unspecified) | 2.07% (inactive) | 
N#CC(c1ccc(C(F)(F)F)cc1)c1cccc(C(F)(F)F)n1 (stereo unspecified) | -4.57% (inactive) | 
CCCCC(C#N)c1ccc(Cl)cc1Cl (stereo unspecified) | -10.8% (inactive) | 
